The text below walks through data of ChEMBL document CHEMBL3286388, “Discovery of potent anticancer agent HJC0416, an orally bioavailable small molecule inhibitor of signal transducer and activator of transcription 3 (STAT3)” (Eur J Med Chem, 2014).

Data set [1] in a line: Antiproliferative activity against human PANC1 cells assessed as inhibition of cell proliferation after 72 hrs by MTS assay. In kind it is functional, cell-based. The following applies: PANC-1, 72 h. The gist of the method: (§1)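 Cells seeded at 2 × 10^3 per well, exposed to DMSO or 0.01–100 µM (0.01, 0.1, 1, 5, 10, 100) for 72 h. MTS added, OD 550 nm read after 1 h at 37 °C. Quadruplicate wells for each concentration; IC50 reported.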
In general terms: Tetrazolium assays rely on reduction of a dye to a coloured formazan, in cell work by metabolically active cells.

Data set [2] concerns ASPC1. Description: Antiproliferative activity against human AsPC1 cells assessed as inhibition of cell proliferation after 72 hrs by MTS assay. The settings on record: ASPC1, 72 h. Type of data set: functional, cell-based. The method in brief: as §1
Data set [3] relates to MCF7. In words: Antiproliferative activity against ER-positive human MCF7 cells assessed as inhibition of cell proliferation after 72 hrs by MTS assay. In kind it is functional, cell-based. The following applies: MCF7, 72 h. The gist of the method:
as §1

The subject of data set [4] is MDA-MB-231. In words: Antiproliferative activity against ER-negative and triple-negative human MDA-MB-231 cells assessed as inhibition of cell proliferation after 72 hrs by MTS assay. The settings on record: MDA-MB-231, 72 h. In kind it is functional, cell-based. The method in brief: as §1
The test system of data set [5] is MDA-MB-231. Description: Anticancer activity against human MDA-MB-231 cells assessed as cell growth inhibition, apoptosis and cellular morphological changes at 1 to 10 uM after 48 hrs by light microscopy. Type of data set: functional, cell-based. The gist of the method:
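Exponentially growing MDA-MB-231 cells incubated with compound for 48 h; growth, apoptosis and morphology judged under light microscopy.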

The target of data set [6] is Signal transducer and activator of transcription 3 (Homo sapiens) (UniProt P40763). In words: Inhibition of STAT3 phosphorylation at Tyr705 in human MDA-MB-231 cells at 1 to 10 uM after 12 hrs by western blot analysis. In kind it is cell-based. The method in brief:
(§2)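 MDA-MB-231 cells treated for 12 h. Lysates (40 µg protein, BCA) run on 10% SDS-PAGE and transferred to nitrocellulose. Blocked in 5% milk/1% Tween 20 in TBS, probed for pSTAT3 Y705, STAT3, active caspase-3, cyclin D1 and β-actin, ECL detection.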
For orientation: A western blot detects proteins with antibodies after separation by electrophoresis.

For data set [7], the system named is MDA-MB-231. Description: Inhibition of STAT3 promoter activity in human MDA-MB-231 cells at 5 uM after 24 hrs by dual luciferase reporter assay. The following applies: MDA-MB-231, 24 h. Type of data set: functional. The gist of the method:
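MDA-MB-231 cells pretreated at 5 µM for 24 h, replated in RPMI-1640 with 10% FBS, and transfected 4 h later with pSTAT3-Luc plus renilla control (95:5, 0.5 µg DNA per well). Treated again for 24 h starting 5 h after transfection. RLU = firefly/renilla luciferase relative to DMSO control. Triplicate wells, at least 3 independent experiments.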

In data set [8] the test system is MDA-MB-231. Description: Decrease in STAT3 protein expression in human MDA-MB-231 cells at 1 to 10 uM after 12 hrs by western blot analysis. In kind it is functional, cell-based. The gist of the method: as §2
The subject of data set [9] is Mus musculus. Description: Toxicity in nude mouse xenografted with triple-negative human MDA-MB-231 cells assessed as body weight loss at 100 mg/kg, po administered via gavage for five days per week. Type of data set: organism-based. Also noted: dose 100 mg/kg, route oral. The following applies: in vivo. The gist of the method:
(§3)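 Female nude mice, 6 weeks old, received 2.5 × 10^6 MDA-MB-231 cells in PBS into the 3rd mammary fat pad and were randomized (5–10 per group). Dosing began at 150 mm³ tumors for ip daily 10 mg/kg, or 110 mm³ for oral gavage 100 mg/kg five days per week. Vehicle was 50% DMSO/50% PEG. Body weight and tumor volume (0.5·L·W²) measured daily.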
On the technique in general: In xenograft studies the graft and the host belong to different species.

Data set [10] deals with MDA-MB-231. Description: Downregulation of cyclin D1 protein expression in human MDA-MB-231 cells at 1 to 10 uM after 12 hrs by western blot analysis. Type of data set: functional, cell-based. The method in brief:
as §2

Data set [11] deals with MDA-MB-231. In words: Induction of apoptosis in human MDA-MB-231 cells assessed as cleaved caspase-3 level at 1 to 10 uM after 12 hrs by western blot analysis. Type of data set: functional, cell-based. The method in brief: as §2
In data set [12] the test system is MDA-MB-231. Description: Antitumor activity against triple-negative human MDA-MB-231 cells xenografted in nude mouse assessed as decrease in tumor volume at 100 mg/kg, po administered via gavage for five days per week. Type of data set: functional. The following applies: MDA-MB-231, 120 h. The method in brief: as §3
Data set [13] has as its system MDA-MB-231. In words: Antitumor activity against triple-negative human MDA-MB-231 cells xenografted in nude mouse assessed as decrease in tumor volume at 10 mg/kg, ip administered daily. In kind it is functional. The settings on record: MDA-MB-231, ip, route intraperitoneal. The gist of the method: as §3

Calls of active or inactive are those of the source. No cut-off for these calls is given here.

Chain of Signal transducer and activator of transcription 3 (Homo sapiens) (P40763 whole entry): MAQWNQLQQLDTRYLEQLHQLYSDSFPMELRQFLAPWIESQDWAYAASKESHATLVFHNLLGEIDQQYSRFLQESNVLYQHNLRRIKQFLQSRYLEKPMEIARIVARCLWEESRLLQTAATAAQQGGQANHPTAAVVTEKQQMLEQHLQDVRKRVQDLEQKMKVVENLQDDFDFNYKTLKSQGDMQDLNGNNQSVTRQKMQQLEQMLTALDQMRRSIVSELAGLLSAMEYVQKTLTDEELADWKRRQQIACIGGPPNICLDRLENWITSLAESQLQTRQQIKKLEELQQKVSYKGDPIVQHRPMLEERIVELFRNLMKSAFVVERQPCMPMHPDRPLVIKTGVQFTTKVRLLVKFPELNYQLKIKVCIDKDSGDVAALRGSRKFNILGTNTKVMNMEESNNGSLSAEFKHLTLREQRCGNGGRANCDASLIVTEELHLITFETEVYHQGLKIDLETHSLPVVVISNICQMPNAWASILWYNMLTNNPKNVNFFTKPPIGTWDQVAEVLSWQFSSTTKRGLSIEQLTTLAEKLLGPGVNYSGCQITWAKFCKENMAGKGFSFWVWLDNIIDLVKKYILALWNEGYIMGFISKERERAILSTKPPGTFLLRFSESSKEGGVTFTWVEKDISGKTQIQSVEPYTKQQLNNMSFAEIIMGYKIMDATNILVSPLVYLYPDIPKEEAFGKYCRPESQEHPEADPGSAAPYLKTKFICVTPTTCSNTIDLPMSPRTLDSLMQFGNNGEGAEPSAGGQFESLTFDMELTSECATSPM

As for `O=C(Nc1ccc2c(c1)S(=O)(=O)C=C2)c1cc(Cl)ccc1OCCN1CCNCC1`, the IC50 (in general, the concentration needed to halve the response being measured) amounted to 3.69 µM in data set [1], 1.02 µM in data set [2], 2.56 µM in data set [3] and 3.29 µM in data set [4].
On to `O=[N+]([O-])c1ccc2c(c1)S(=O)(=O)C=C2`, for which the IC50 in data set [1] amounted to 3.77 µM; in data set [2] it was 1.32 µM; in data set [3], 3.6 µM; in data set [4], 2.89 µM. Also, the result in data set [5] was Active. The inhibition entry in data set [6] and in data set [8] was “Active” in each case. Besides, in data set [7], 5 µM produced 39% inhibition.
As to `CN(C)CCOc1ccc(Cl)cc1C(=O)Nc1ccc2c(c1)S(=O)(=O)C=C2`, the IC50 in data set [1] stood at 3.38 µM; in data set [2] it was 1.14 µM; in data set [3] it was 3.5 µM; in [4], 2.69 µM.
As to `O=C(Nc1ccc2c(c1)S(=O)(=O)C=C2)c1cc(Cl)ccc1OCCN1CCCCC1`, the IC50 was 1.81 µM in data set [1], 1.42 µM in data set [2], 3.74 µM in data set [3] and 2.51 µM in data set [4].
In the same order, the values of `CN1CCC(Oc2ccc(Cl)cc2C(=O)Nc2ccc3c(c2)S(=O)(=O)C=C3)CC1` are 1.36 µM, 1.04 µM, 3.53 µM and 2.68 µM.
For `O=C(Nc1ccc2c(c1)S(=O)(=O)C=C2)c1cc(Cl)ccc1OCCBr`, the IC50 in [3] and in data set [4] was above 10 µM each time.
`NCCOc1ccc(Cl)cc1C(=O)Nc1ccc2c(c1)S(=O)(=O)C=C2`: the half-maximal inhibitory concentration (IC50) in data set [1] amounted to 2.25 µM; in data set [2] it was 1.05 µM; in data set [3], 3.47 µM; in data set [4], 3.12 µM.
For the compound `O=C(Nc1ccc2c(c1)S(=O)(=O)C=C2)c1cc(Cl)ccc1OC1CCNCC1`, the IC50 in data set [1] came to 4.09 µM; in data set [2], 1.6 µM; in [3], 4.21 µM; in data set [4], 2.85 µM.
Take `CN1CCN(CCOc2ccc(Cl)cc2C(=O)Nc2ccc3c(c2)S(=O)(=O)C=C3)CC1`: the IC50 was found to be 3.01 µM in data set [1], 1.07 µM in data set [2], 4.08 µM in data set [3] and 2.86 µM in data set [4].
On to `NCCCOc1ccc(Cl)cc1C(=O)Nc1ccc2c(c1)S(=O)(=O)C=C2`, for which the Activity result in [9] is listed as “Non-toxic”. Further, the inhibition entry in data set [10], in data set [6] and in data set [8] was “Active” throughout. The 50% inhibitory concentration (IC50) in data set [1] came to 1.88 µM; in data set [2], 0.04 µM; in data set [3], 1.76 µM; in data set [4], 1.97 µM. Further, the result in [5] and in data set [11] was Active. 5 µM produced 51% inhibition in data set [7]. In addition, the inhibition in vivo (as a rule, how much of the control response was suppressed) at 100 mg/kg in data set [12] turned out to be 46%. Moreover, in data set [13], the inhibition in vivo at 10 mg/kg worked out at 67%.
In the case of `O=C(Nc1ccc2c(c1)S(=O)(=O)C=C2)c1cc(Cl)ccc1OCCN1CCOCC1`, the IC50 in [1] is 6.95 µM; in [2], 1.37 µM; in data set [3] it was 0.49 µM; in [4], 5.43 µM.
Regarding `CNCCOc1ccc(Cl)cc1C(=O)Nc1ccc2c(c1)S(=O)(=O)C=C2`, the IC50 was 3.09 µM in [1], 2.05 µM in [2], 3.15 µM in data set [3] and 3.12 µM in data set [4].
As to `COC1CS(=O)(=O)c2cc(NC(=O)c3cc(Cl)ccc3O)ccc21` (configuration not stated), the IC50 in [1] amounted to 8.39 µM; in [2] it was 8.46 µM; in data set [3], 6.07 µM; in data set [4] it was 7.05 µM.
Take `O=C(Nc1ccc2c(c1)S(=O)(=O)C=C2)c1cc(Cl)ccc1OCCF`: the IC50 in data set [1] came out at 9.53 µM; in [2] it was 1.37 µM; in [3] it was 4 µM; in data set [4] it was 4.42 µM.
